Activity calls are given as the source filed them.
Columns and labels:
[1] = target: T1, GABA A receptor alpha-6/beta-2/gamma-2 (Homo sapiens, UniProt P18507+P47870+Q16445); assay: Displacement of [3H]-Ro-15-4513 from GABA-A receptor alpha-6-beta-2-gamma-2 subunits expressed in Sf9 cells
How it was run: (§1)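 Membranes from Sf-9 cells infected (MOI 3) with baculoviruses for α1, α3 or α6 plus β2 and γ2 subunits, harvested 60 h postinfection. Binding in normal saline with 6 nM [3H]flunitrazepam (α1, α3) or [3H]Ro 15-4513 (α6), 50 µg membrane protein, varying test ligand. Incubated 60 min at 4 °C, filtered, scintillation counted.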

Mus musculus [2] = assay: Acute electroshock physical dependence activity was evaluated; A=Active at 15 mg/Kg; type: functional, organism-based
Mus musculus [3] = assay: Ethanol potentiation activity was measured as loss of righting reflex in male CF-1 mice after oral administration; type: functional
Mus musculus [4] = assay: Ethanol potentiation activity was measured as loss of traction response in male CF-1 mice after oral administration; type: functional
Rattus norvegicus [5] = assay: Antagonistic activity against metrazole-induced clonic convulsions in rat after ip injection; type: functional
Rattus norvegicus [6] = species: Rattus norvegicus; assay: In vitro [36Cl]-uptake in rat cerebrocortical synaptoneurosomes; type: functional; design: unit not given here
How it was run: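 Rat cerebrocortical synaptoneurosomes (1 mg protein) preincubated 5 min at 30 °C, then mixed with medium containing 0.2 µCi Na36Cl/mL, 118 mM NaCl, 5 mM KCl, 1.8 mM MgSO4, 20 mM Hepes/Tris pH 7.0, ± drug (methanol ≤0.4%). Uptake stopped after 5 s with ice-cold buffer, rapid filtration, four washes, radioactivity counted.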

[7] = target: T2, GABA-A receptor; alpha-1/beta-2/gamma-2 (Homo sapiens, UniProt P14867+P18507+P47870); assay: (§2) Displacement of [3H]Flunitrazepam from GABA-A receptor alpha-1-beta-2-gamma-2 subunits expressed in Sf9 cells
T2 sequence (P14867 whole entry): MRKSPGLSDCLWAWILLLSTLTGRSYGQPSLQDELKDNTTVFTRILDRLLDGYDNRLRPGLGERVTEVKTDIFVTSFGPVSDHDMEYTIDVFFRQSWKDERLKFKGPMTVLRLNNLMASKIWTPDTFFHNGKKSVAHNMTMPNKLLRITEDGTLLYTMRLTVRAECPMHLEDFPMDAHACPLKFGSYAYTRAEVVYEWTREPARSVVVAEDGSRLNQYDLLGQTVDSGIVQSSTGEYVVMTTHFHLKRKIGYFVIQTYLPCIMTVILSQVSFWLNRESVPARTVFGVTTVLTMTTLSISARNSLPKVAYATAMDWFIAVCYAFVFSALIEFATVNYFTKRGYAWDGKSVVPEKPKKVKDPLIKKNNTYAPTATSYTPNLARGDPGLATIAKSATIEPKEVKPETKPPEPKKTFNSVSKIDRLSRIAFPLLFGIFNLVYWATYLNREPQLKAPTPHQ
T2 sequence (P47870 whole entry): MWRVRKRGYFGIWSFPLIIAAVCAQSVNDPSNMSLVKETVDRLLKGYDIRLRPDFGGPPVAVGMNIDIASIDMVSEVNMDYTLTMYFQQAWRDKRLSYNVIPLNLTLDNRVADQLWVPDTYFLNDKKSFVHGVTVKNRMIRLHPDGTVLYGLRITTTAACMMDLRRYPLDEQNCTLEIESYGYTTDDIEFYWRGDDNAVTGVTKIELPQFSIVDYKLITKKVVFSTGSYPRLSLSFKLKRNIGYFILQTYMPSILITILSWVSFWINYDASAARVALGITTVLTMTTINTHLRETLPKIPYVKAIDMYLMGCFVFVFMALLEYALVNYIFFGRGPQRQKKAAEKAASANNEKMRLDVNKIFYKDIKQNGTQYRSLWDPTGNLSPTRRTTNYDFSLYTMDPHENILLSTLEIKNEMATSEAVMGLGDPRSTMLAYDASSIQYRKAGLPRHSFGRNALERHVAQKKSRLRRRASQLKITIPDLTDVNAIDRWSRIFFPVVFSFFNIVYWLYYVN
T2 sequence (P18507 whole entry): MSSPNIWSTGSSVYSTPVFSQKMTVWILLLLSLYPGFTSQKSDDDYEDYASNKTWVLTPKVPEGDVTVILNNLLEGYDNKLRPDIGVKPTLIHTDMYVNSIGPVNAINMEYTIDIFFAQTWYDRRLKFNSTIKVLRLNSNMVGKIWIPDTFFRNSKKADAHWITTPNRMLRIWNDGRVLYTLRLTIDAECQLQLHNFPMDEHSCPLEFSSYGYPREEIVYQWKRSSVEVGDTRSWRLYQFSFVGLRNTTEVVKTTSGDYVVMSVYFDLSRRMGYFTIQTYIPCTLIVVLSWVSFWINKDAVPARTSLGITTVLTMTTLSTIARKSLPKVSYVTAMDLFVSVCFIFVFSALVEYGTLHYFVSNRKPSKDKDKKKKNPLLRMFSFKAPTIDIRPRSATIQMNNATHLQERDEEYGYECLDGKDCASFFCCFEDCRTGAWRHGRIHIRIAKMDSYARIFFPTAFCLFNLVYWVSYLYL

[8] = target: GABA-A receptor; anion channel; assay: Inhibition of [3H]flunitrazepam binding to GABA-A receptor of rat cortical membranes; type: cell membranes, Membrane
[9] = target: T3, GABA A receptor alpha-3/beta-2/gamma-2 (Homo sapiens, UniProt P18507+P34903+P47870); assay: (§3) Displacement of [3H]flunitrazepam from GABA-A receptor alpha-3-beta-2-gamma-2 subunits expressed in Sf9 cells; how it was run: as §1
T3 sequence (P47870 whole entry): T2 sequence (P47870 whole entry)
T3 sequence (P18507 whole entry): T2 sequence (P18507 whole entry)
T3 sequence (P34903 whole entry): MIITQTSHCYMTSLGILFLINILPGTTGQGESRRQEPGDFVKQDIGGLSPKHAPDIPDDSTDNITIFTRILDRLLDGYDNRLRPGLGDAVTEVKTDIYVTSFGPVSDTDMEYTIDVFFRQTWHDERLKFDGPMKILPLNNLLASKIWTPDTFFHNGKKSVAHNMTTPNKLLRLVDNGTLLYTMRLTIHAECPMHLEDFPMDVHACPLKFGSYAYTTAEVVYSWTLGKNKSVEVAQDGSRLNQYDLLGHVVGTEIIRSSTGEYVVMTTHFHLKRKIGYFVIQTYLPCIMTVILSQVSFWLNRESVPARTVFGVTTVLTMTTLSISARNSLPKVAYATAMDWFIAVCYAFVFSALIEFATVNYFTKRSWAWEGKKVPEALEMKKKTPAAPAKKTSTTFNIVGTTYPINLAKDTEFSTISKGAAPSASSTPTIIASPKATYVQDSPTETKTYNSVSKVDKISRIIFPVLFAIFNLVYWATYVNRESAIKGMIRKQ

Mus musculus [10] = species: Mus musculus; assay: Acute electroshock physical dependence activity was evaluated; A=Active; type: functional, organism-based
How it was run: (§4)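 Male CF-1 mice, 10/group, dosed sc twice daily (0800, and 1600 at twice the 0800 dose) for 3 days. 24 h after last dose, iv flumazenil 2.5 mg/kg in 5% aqueous N,N-dimethylacetamide. Electroshock seizure threshold (MA50) measured 5 min later versus saline-treated, flumazenil-injected controls. Compound scored active if threshold lowered beyond control interval.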

[11] = target: GABA-A receptor; anion channel (Rattus norvegicus) (UniProt O09028+P15431+P18506+P18508+P19969+P20236+P23574+P23576+P28471+P28473+P30191+P62813+P63079+P63138+Q91ZM7+Q9ES14); conditions: Brain, Brain membranes
Mus musculus [12] = species: Mus musculus; assay: Acute electroshock physical dependence activity was evaluated; IA=Inactive; type: functional, organism-based; how it was run: as §4
Mus musculus [13] = assay: In vivo antagonistic activity against benzodiazepine in mice; type: functional
How it was run: (§5)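 Male CF-1 mice injected ip simultaneously with triazolam 1 mg/kg and test compound starting at […], in 0.25% aqueous methyl cellulose. Loss of traction scored 15 min later. Absence of triazolam effect indicated antagonism; lower doses at 0.5 log intervals then tested to establish ED50.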

Mus musculus [14] = species: Mus musculus; assay: Ethanol potentiation was measured against LORR; type: functional
How it was run: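 Male CF-1 mice given 7.5 mL/kg 50% aqueous ethanol orally with test compound sc simultaneously (in 0.25% aqueous methyl cellulose). After 30 min, scored for loss of traction (hindlimb placement on wire within 10 s) and loss of righting reflex (no righting within 10 s). Six mice/dose; active compounds retested at several doses for ED50.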

[15] = target: T2, GABA-A receptor; alpha-1/beta-2/gamma-2; assay: Displacement of [3H]flunitrazepam from GABA-A receptor alpha-1-beta-2-gamma-2 subunits expressed in Sf9 cells; how it was run: as §1
[16] = target: T3, GABA A receptor alpha-3/beta-2/gamma-2; assay: as §3; remark: listed apart in the source
How it was run: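 Sf-9 cells were co-infected with baculoviruses for α3, β2 and γ2 subunits at MOI 3 and harvested 60 h postinfection to prepare membranes. Binding used 6 nM [3H]flunitrazepam, 50 µg membrane protein and varying test ligand concentrations in normal saline (NaCl/KCl/MgCl2/CaCl2/Hepes, pH 7.2). Incubation ran 60 min at 4 °C, followed by glass-fibre filtration, four cold-saline washes and scintillation counting.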

Mus musculus [17] = assay: In vivo antagonistic activity against benzodiazepine in mice after ip administration; type: functional; how it was run: as §5
[18] = target: T2, GABA-A receptor; alpha-1/beta-2/gamma-2; assay: as §2; design: species or system insect
How it was run: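 Equilibrium competition binding on membranes from Sf-9 cells co-infected (MOI 3) with baculoviruses for α1, β2 and γ2 subunits, harvested 60 h postinfection. Assay in normal saline with 6 nM [3H]flunitrazepam, 50 µg membrane protein and varying test ligand concentrations. Incubated 60 min at 4 °C, filtered over glass fiber, washed four times with cold saline, then scintillation counted.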

[19] = target: GABA-A receptor alpha-1/beta-2/gamma-2 (Homo sapiens); assay: Binding affinity towards [3H]Fnz in alpha-1-beta-2-gamma-2 subtype was measured
[20] = target: T1, GABA A receptor alpha-6/beta-2/gamma-2; assay: Displacement of [3H]Ro-154513 from GABA-A receptor alpha-6-beta-2-gamma-2 subunits expressed in Sf9 cells; how it was run: as §1

T1 sequence (Q16445 whole entry, one chain of several): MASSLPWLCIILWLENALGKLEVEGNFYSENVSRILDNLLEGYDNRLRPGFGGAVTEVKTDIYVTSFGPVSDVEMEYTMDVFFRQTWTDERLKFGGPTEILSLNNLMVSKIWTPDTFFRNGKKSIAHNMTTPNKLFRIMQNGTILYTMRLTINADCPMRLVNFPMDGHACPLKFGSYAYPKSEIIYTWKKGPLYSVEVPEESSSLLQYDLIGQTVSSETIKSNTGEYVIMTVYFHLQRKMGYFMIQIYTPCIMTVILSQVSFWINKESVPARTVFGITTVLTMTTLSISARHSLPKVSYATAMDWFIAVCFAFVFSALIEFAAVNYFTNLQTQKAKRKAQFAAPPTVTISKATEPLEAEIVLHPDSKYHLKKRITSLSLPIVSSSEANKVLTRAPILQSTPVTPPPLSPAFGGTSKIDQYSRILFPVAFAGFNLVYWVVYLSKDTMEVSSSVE

Compound | Ki [1] [nM] | ED50 (Mus musculus [3]) [mg/kg] | ED50 (Mus musculus [4]) [mg/kg] | ED50 (Rattus norvegicus [5]) [mg/kg] | 36Cl- uptake (Rattus norvegicus [6]) | Ki [7] [nM] | Ki [8] [nM] | Ki [9] [nM] | [35S] TBPS shift [11] | Ki [15] [nM] | also measured
CN1C(=O)CN=C(c2ccccc2)c2cc(Cl)ccc21 [DIAZEPAM] | > 7000 | 0.86 | 0.54 | 0.5 | 1 |  |  |  |  |  | Activity (Mus musculus [2]): Active
O=C(N1CCOCC1)N1Cc2c(-c3noc(C4CC4)n3)ncn2-c2cccc(F)c21 | 13 |  |  | 6.2 | 0.42 | 0.17 | 0.48 | 0.51 | 0.66 |  | Activity (Mus musculus [10]): Active
CC(C)n1c(=O)c2c(-c3noc(C4CC4)n3)ncn2c2ccccc21 [PANADIPLON] | 603 |  | 6.6 | 1.6 | 0.04 | 3.5 | 1.6 | 5.7 | 0.06 |  | Activity (Mus musculus [12]): inactive; ED50 (Mus musculus [13]): 1.7 mg/kg; ED50 (Mus musculus [14]): > 30 mg/kg
CCNC(=O)N1Cc2c(-c3noc(C4CC4)n3)ncn2-c2ccccc21 |  | > 30 | > 30 | 5.3 | 0.22 |  | 3.5 |  | 0.72 | 4.5 | Ki [16]: 15 nM; Activity (Mus musculus [12]): inactive; ED50 (Mus musculus [17]): > 30 mg/kg
CCOC(=O)c1ncn2c1CN(C)C(=O)c1cc(N=[N+]=[N-])ccc1-2 [Ro-154513] |  |  |  |  |  |  |  |  |  |  | Ki [18]: 15 nM
O=C(N1CCOCC1)N1Cc2c(-c3noc(C4CC4)n3)ncn2-c2ccc(F)cc21 |  | > 30 | 2 | 6.2 | 1.1 | 0.3 | 0.68 | 0.7 | 0.96 |  | A (Mus musculus [10]): Active; ED50 (Mus musculus [17]): 1 mg/kg
O=C(N1CCOCC1)N1Cc2c(-c3noc(C4CC4)n3)ncn2-c2ccc(Cl)cc21 |  |  |  |  | 1 |  | 2.3 |  | 0.71 | 0.22 | Ki [19]: 2 nM
CC(=O)N1Cc2c(-c3noc(C4CC4)n3)ncn2-c2ccccc21 |  |  |  | 35 |  |  |  |  | 0.94 | 2.7 | Ki [20]: 124 nM
O=C(c1ccccc1)N1Cc2c(-c3noc(C4CC4)n3)ncn2-c2ccccc21 | 1140 |  |  | 42 |  | 0.3 |  |  | 0.54 |  | 
CN(C)C(=O)N1Cc2c(-c3noc(C4CC4)n3)ncn2-c2ccccc21 [PNU-91571] |  | > 30 | 27 | 21 | 0.68 |  | 1 |  | 0.69 | 1.7 | Ki [16]: 3.5 nM; Activity (Mus musculus [12]): inactive; ED50 (Mus musculus [17]): 1 mg/kg
Cc1cccc2c1N(C(=O)N1CCOCC1)Cc1c(-c3noc(C4CC4)n3)ncn1-2 |  |  |  | 5.2 | 0.7 | 4.7 | 4.6 | 30 | 0.51 |  | 
